# Test results from ChEMBL document CHEMBL4257458, “Antiproliferative activities of alkaloid-like compounds” (Medchemcomm, 2017).
# The source made the active and inactive calls. The calls are words filed in the database; no cut-off is given here.
# How the values were obtained:
# MDA-MB-231 [1] = experiment: Growth inhibition of human MDA-MB-231 cells at 50 uM after 48 hrs by MTS assay; type: functional, cell-based
# Outline: (§1)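 Cells in DMEM with 10% FBS and 1% penicillin/streptomycin, 37 °C, 5% CO2; 7 × 10^3 cells per well, serum removed after 24 h, then compound (1–50 μM; DMSO ≤0.1%) for 48 h. MTS reagent 4 h at 37 °C, OD 550 nm; blank-subtracted, normalised to DMSO control (100%). IC50 by nonlinear regression; triplicates.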
# MDA-MB-231 [2] = experiment: Growth inhibition of human MDA-MB-231 cells after 48 hrs by MTS assay; type: functional, cell-based; settings: MDA-MB-231, 48 h; outline: as §1
# PC-3 = experiment: Growth inhibition of human PC3 cells after 48 hrs by SRB assay; type: functional, cell-based; settings: PC-3, 48 h
# MCF7 [3] = experiment: Growth inhibition of human MCF7 cells after 48 hrs by SRB assay; type: functional, cell-based; settings: MCF7, 48 h
# CAKI-1 = experiment: Growth inhibition of human Caki1 cells after 48 hrs by SRB assay; type: functional, cell-based; settings: CAKI-1, 48 h
# Hs-578T = experiment: Growth inhibition of human Hs 578T cells after 48 hrs by SRB assay; type: functional, cell-based
# MDA-MB-435 = experiment: Growth inhibition of human MDA-MB-435 cells after 48 hrs by SRB assay; type: functional, cell-based; settings: MDA-MB-435, 48 h
# SK-MEL-5 = experiment: Growth inhibition of human SK-MEL-5 cells after 48 hrs by SRB assay; type: functional, cell-based; settings: SK-MEL-5, 48 h
# CCRF-CEM = experiment: Growth inhibition of human CCRF-CEM cells after 48 hrs by SRB assay; type: functional, cell-based
# NCI-H522 = experiment: Growth inhibition of human NCI-H522 cells after 48 hrs by SRB assay; type: functional, cell-based; settings: NCI-H522, 48 h
# HL-60(TB) = experiment: Growth inhibition of human HL-60(TB) cells after 48 hrs by SRB assay; type: functional, cell-based; settings: HL-60, 48 h
# SW-620 = experiment: Growth inhibition of human SW620 cells after 48 hrs by SRB assay; type: functional, cell-based; settings: SW-620, 48 h
# EKVX = experiment: Growth inhibition of human EKVX cells after 48 hrs by SRB assay; type: functional, cell-based
# T47D = experiment: Growth inhibition of human T47D cells after 48 hrs by SRB assay; type: functional, cell-based
# MOLT-4 = experiment: Growth inhibition of human MOLT4 cells after 48 hrs by SRB assay; type: functional, cell-based; settings: MOLT-4, 48 h
# RXF 393 = experiment: Growth inhibition of human RXF393 cells after 48 hrs by SRB assay; type: functional, cell-based; settings: RXF 393, 48 h
# HT-29 = experiment: Growth inhibition of human HT-29 cells after 48 hrs by SRB assay; type: functional, cell-based; settings: HT-29, 48 h
# Vero = experiment: Antiproliferative activity against African green monkey Vero cells harboring GFP at 50 ug/ml after 4 days by fluorescence assay relative to control; type: cell-based; settings: chlorocebus sabaeus, 96 h
# Outline: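 GFP-expressing VERO (ATCC CCL-81 stably transfected with pEGFP-N1) in MEM with 10% heat-inactivated FBS, pyruvate, NaHCO3 (geneticin omitted during assay); 3.3 × 10^4 cells per mL; compound added, 4 days at 37 °C, 5% CO2; quadruplicate; fluorescence ex 485/em 535 nm, day-0 signal subtracted; % cytotoxicity = [1 − (FU treated/FU 0.5% DMSO)] × 100; ellipticine positive control.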
# SK-MEL-28 = experiment: Growth inhibition of human SK-MEL-28 cells after 48 hrs by SRB assay; type: functional, cell-based; settings: SK-MEL-28, 48 h
# COLO 205 = experiment: Growth inhibition of human COLO205 cells after 48 hrs by SRB assay; type: functional, cell-based; settings: COLO 205, 48 h
# MDA-MB-231 [4] = experiment: Antiproliferative activity against human MDA-MB-231 cells assessed as cell viability at 75 uM after 48 hrs by MTS assay relative to control; type: functional; settings: MDA-MB-231, 48 h, read-out: Activity
# RPMI-8226 = experiment: Growth inhibition of human RPMI8226 cells after 48 hrs by SRB assay; type: functional, cell-based; settings: RPMI-8226, 48 h
# DU-145 = experiment: Growth inhibition of human DU145 cells after 48 hrs by SRB assay; type: functional, cell-based; settings: DU-145, 48 h
# SF-539 = experiment: Growth inhibition of human SF539 cells after 48 hrs by SRB assay; type: functional, cell-based; settings: SF-539, 48 h
# OVCAR-3 = experiment: Growth inhibition of human OVCAR3 cells after 48 hrs by SRB assay; type: functional, cell-based; settings: OVCAR-3, 48 h
# MDA-MB-231 [5] = experiment: Growth inhibition of human MDA-MB-231 cells after 48 hrs by SRB assay; type: functional, cell-based; settings: MDA-MB-231, 48 h
# MDA-MB-231 [6] = experiment: Cell cycle arrest in human MDA-MB-231 cells assessed as increase in G2/M phase at 20 uM after 24 hrs by propidium iodide staining based flow cytometry relative to control; type: functional
# Outline: (§2)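 MDA-MB-231 seeded at 5 × 10^5 per well, serum-starved 24 h, then treated 24 h (DMSO 0.1% control). Fixed overnight in 80% ethanol at 0 °C, washed, resuspended in PBS with 0.1% Triton X-100 and 0.1 mg mL−1 RNase A, stained with PI (50 μg mL−1) 30 min dark at 37 °C; flow cytometry, 1 × 10^4 events per sample; mean ± SEM of ≥3 independent experiments.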
# MCF7 [7] = experiment: Antiproliferative activity against human MCF7 cells at 50 uM after 48 hrs by MTS assay; type: functional, cell-based; outline: as §1
# MDA-MB-231 [8] = experiment: Cell cycle arrest in human MDA-MB-231 cells assessed as decrease in G0/G1 phase at 20 uM after 24 hrs by propidium iodide staining based flow cytometry relative to control; type: functional; parameters: scale not given: the % may be the effect or the level left; outline: as §2
# MDA-MB-231 [9] = experiment: Antiproliferative activity against human MDA-MB-231 cells assessed as cell viability at 20 uM after 48 hrs by MTS assay relative to control; type: functional; settings: MDA-MB-231, 48 h, read-out: Activity; outline: as §1
# MDA-MB-231 [10] = experiment: Growth inhibition of human MDA-MB-231 cells assessed as cell viability at 50 uM after 48 hrs by MTS assay relative to control; type: functional; settings: MDA-MB-231, 48 h, read-out: Activity; outline: as §1
# MDA-MB-231 [11] = experiment: Induction of apoptosis in human MDA-MB-231 cells after 48 hrs by Annexin V-FITC/propidium iodide staining based flow cytometry; type: functional, cell-based
# Outline: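 MDA-MB-231 at 1 × 10^5 per well, treated 48 h, 24 h after serum removal, at 20–40 μM (DMSO 0.1% v/v control). Cells trypsinised, washed in cold PBS, stained with Annexin V-FITC and PI (50 μg mL−1) in binding buffer, 20 min dark at 0 °C; flow cytometry scoring viable, early/late apoptotic and necrotic fractions; 3 independent experiments.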
compound,measurement,setting,value
CC(=O)N[C@@]1(C)C2CC[C@@]3(C)N=C(CCl)C1CC3C2 (relative stereo),growth inhibition (GI),MDA-MB-231 [1],inactive
COC(=O)C[C@H]1C(=O)C=C2C3CC4CC(CC[C@@]4(C)N21)[C@]3(C)NC(C)=O (some centres not stated),growth inhibition (GI),MDA-MB-231 [1],inactive
same,IC50,MDA-MB-231 [2],> 50 µM
CC(=O)N[C@@]1(C)C2CC[C@]3(C)C(C2)CC1[C@H](C)N3C (some centres not stated),growth inhibition (GI),MDA-MB-231 [1],inactive
CC(=O)N[C@@]1(C)C2CC[C@@]3(C)N[C@@H](C)C1CC3C2 (some centres not stated),growth inhibition (GI),MDA-MB-231 [1],inactive
CCC(=O)N[C@@]1(C)C2CC[C@@]3(C)N[C@@H](CC)C1CC3C2 (some centres not stated),growth inhibition (GI),MDA-MB-231 [1],inactive
CCC(=O)N[C@@]1(C)C2CC[C@@]3(C)N=C(CC)C1CC3C2 (relative stereo),growth inhibition (GI),MDA-MB-231 [1],inactive
CC(=O)N[C@@]1(C)C2CC[C@@]3(C)N[C@@H](CCl)C1CC3C2 (some centres not stated),growth inhibition (GI),MDA-MB-231 [1],inactive
COC(=O)/C=C1\C(=O)C=C2C3CC4CC(CCC4(C)N21)C3(C)NC(C)=O (configuration not stated),IC50,PC-3,15.7 µM
same,IC50,MCF7 [3],7.1 µM
same,IC50,CAKI-1,5.3 µM
same,IC50,Hs-578T,10.9 µM
same,IC50,MDA-MB-435,5.9 µM
same,IC50,SK-MEL-5,6.3 µM
same,IC50,CCRF-CEM,4.4 µM
same,IC50,NCI-H522,2 µM
same,IC50,HL-60(TB),5.5 µM
same,IC50,SW-620,2.8 µM
same,IC50,EKVX,12.2 µM
same,IC50,T47D,22.7 µM
same,IC50,MOLT-4,2.4 µM
same,IC50,RXF 393,6.7 µM
same,IC50,HT-29,7.5 µM
same,Activity,Vero,77%
same,IC50,SK-MEL-28,1.8 µM
same,IC50,COLO 205,7.8 µM
same,viability at 75 µM,MDA-MB-231 [4],80%
same,IC50,RPMI-8226,4.1 µM
same,IC50,DU-145,16.9 µM
same,IC50,SF-539,3.3 µM
same,IC50,OVCAR-3,11.8 µM
same,IC50,MDA-MB-231 [5],38.9 µM
CCC(=O)N[C@@]1(C)C2CC[C@]3(C)C(C2)CC1[C@H](CC)N3C (some centres not stated),growth inhibition (GI),MDA-MB-231 [1],inactive
C[C@]1(NC(=O)CCl)C2CC[C@@]3(C)N=C(CCl)C1CC3C2 (relative stereo),Activity,MDA-MB-231 [6],15%
same,Activity,MCF7 [7],inactive
same,Activity,MDA-MB-231 [8],20%
same,viability at 20 µM,MDA-MB-231 [9],90%
same,IC50,MDA-MB-231 [2],7.9 µM
same,Activity,Vero,84%
same,viability at 50 µM,MDA-MB-231 [10],24%
same,Activity,MDA-MB-231 [11],Dose-dependent effect
CC(=O)N[C@@]1(C)C2CC[C@@]3(C)N=C(C)C1CC3C2 (relative stereo),growth inhibition (GI),MDA-MB-231 [1],inactive
